Screens: PubChem BioAssay, several laboratories
HEK293 NFkB inh – inhibitors of the PMA/ionomycin-induced NF-kB reporter in HEK293 cells; hit rate 0.21% among 62,000; AID 465; inhibition, % at 3 µM; HEK-293 NF-kB luciferase reporter, luminescence;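 active = inhibition above the mean of all tested compounds plus 3 SD, cut at about 40% in these data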
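Reagent: PMA plus ionomycin mix as NF-kB-activating stimulus. Assay system: NF-kB luciferase reporter HEK-293 cells. Technique: luminescence from luciferase substrate reagent. Incubation: 1 h compound pre-incubation, 16 h PMA/ionomycin at 37 °C. Benchmarks: DMSO only as uninhibited control, 10 µM reference inhibitor as full inhibition. Repeats: tested once.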
D1 mod – D1 dopamine receptor (human) allosteric modulation; AID 641; B-score at 10 µM; hit rate 5.9% among 58,000; HEK293 D1, CRE-luciferase, dopamine EC30 potentiation; actives deviate in either direction;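 active = luminescence count or its row- and column-corrected plate score outside the 99.7% band of the plate's sample wells, on either side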
hDAT+cocaine – changed human dopamine transporter uptake under cocaine IC80; LLC-PK1 hDAT cells, [14C]-dopamine uptake with cocaine IC80; actives deviate in either direction; hit rate 1.3% among 110,000; B-score at 10 µM;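 active = Z score or B-score, a plate-position-corrected score, falls beyond the plate's 99.7% confidence bounds, in either direction; inactive = both scores lie inside the 99.7% bounds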
Target sequence (Q01959 whole entry, looked up): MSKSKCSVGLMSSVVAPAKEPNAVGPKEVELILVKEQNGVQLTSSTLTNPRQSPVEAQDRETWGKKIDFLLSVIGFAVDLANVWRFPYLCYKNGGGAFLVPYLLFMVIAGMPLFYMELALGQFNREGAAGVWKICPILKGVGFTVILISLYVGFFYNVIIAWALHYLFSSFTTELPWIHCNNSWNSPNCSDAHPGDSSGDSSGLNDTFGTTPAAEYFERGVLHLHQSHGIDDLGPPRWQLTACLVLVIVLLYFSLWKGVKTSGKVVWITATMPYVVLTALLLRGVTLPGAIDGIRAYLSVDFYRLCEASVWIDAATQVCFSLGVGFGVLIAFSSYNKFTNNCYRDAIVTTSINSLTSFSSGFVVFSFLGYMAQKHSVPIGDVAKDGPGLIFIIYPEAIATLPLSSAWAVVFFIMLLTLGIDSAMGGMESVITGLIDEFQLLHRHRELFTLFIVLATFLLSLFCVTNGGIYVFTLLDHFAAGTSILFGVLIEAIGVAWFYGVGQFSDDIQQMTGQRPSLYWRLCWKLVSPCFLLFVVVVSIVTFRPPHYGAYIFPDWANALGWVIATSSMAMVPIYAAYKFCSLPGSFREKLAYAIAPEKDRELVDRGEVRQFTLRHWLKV
Jurkat tox 60K – reduces viability or proliferation of Jurkat cells. Jurkat E6.1 viability, ATP luminescence, 48 h. hit rate 1.2% among 56,000. AID 463. inhibition, % at 4 µM;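 active = inhibition above the mean inhibition of all tested compounds plus 3 SD, cut at about 28% in these data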
M1 antag – blocks the rat M1 muscarinic receptor response to acetylcholine; B-score at 10 µM; CHO-M1 cells, Fluo-4 calcium, ACh EC80 antagonist mode; stronger effect = lower value; hit rate 3.4% among 64,000; AID 628;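 active = calcium fluorescence response, raw or row-and-column corrected B-score, differing from the plate sample mean either way at a set confidence level, mostly lower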
M1 agonist – agonists of M1 muscarinic receptor; CHO-M1 cells, Fluo-4 calcium fluorescence, agonist mode; stronger effect = higher value; B-score at 10 µM; hit rate 3% among 64,000; AID 626;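 active = fluorescence rise, raw or as B-score row- and column-corrected plate score, outside the 99.7% band of its plate's samples, either direction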
A number is an active result; n = inactive; x = no result shown. The list is not random: actives were taken first. Their share in the collection is about 7.6%.

SMILES	HEK293 NFkB inh	D1 mod	hDAT+cocaine	Jurkat tox 60K	M1 antag	M1 agonist
Cn1cccc1Cc1nnc(SCC(=O)Nc2cccc(F)c2)n1CCc1ccccc1	n	n	2.07	n	n	n
O=C(OCn1nnc2ccccc2c1=O)c1cccs1	n	x	n	n	n	n
C=CCN(C(=O)c1ccccc1)c1ccc(OC)cc1	n	n	n	49.0	n	n
Cc1ccc(C)c(-c2nn(-c3cc(N4CCN(CCO)CC4)ccc3[N+](=O)[O-])c(=O)c3ccccc23)c1	x	x	n	x	x	x
CC(SC1CCCC1)C(=O)NC(C)(C#N)C(C)C (stereo not drawn)	n	-2.12	n	n	n	n
O=c1c(-c2ccc(Oc3ccccc3)cc2)[n+]([O-])c2ccccc2n1OCc1ccccn1	x	x	n	x	x	x
Cn1c(=O)[nH]c(=O)c2c1nc(N1CCN(c3ccccc3)CC1)n2CCSc1ncccn1	n	-4.2	n	n	n	n
O=C(c1cc(-c2ccco2)on1)N1CCN(c2ccccc2)CC1	n	n	n	n	n	n
O=C1CC(N2CCN(c3ccc(O)cc3)CC2)C(=O)N1Cc1cccs1 (stereo not drawn)	n	n	n	n	n	n
C(=N\n1cnc2ccccc21)/c1cccnc1	x	x	n	x	x	x
CCOC(=O)CCc1nc2ccccc2[nH]c1=O	n	n	n	n	n	n
Cc1ccc(OCC(=O)N2CCN(c3nnc(-c4ccc(C)cc4)c4ccccc34)CC2)cc1	x	x	n	x	x	x
Cc1noc(C)c1CSc1nnc2c(C)cc3ccccc3n12	n	n	x	n	n	1.7
COC(=O)CSC1=C(C#N)C(c2cccc(F)c2)CC(=O)N1 (stereo not drawn)	n	n	n	n	n	n
NC(=O)C1CCN(c2ccc(C(F)(F)F)cc2[N+](=O)[O-])CC1	x	x	n	x	x	x
CC1(C)CC(NC(=O)COc2ccc3ccccc3c2)CC(C)(C)N1	x	x	n	x	x	x
Cc1ccc(SCC(=O)Nc2cccnc2)cc1	x	x	n	x	x	x
COc1cccc(C(=O)N(CN2CCCC2=O)c2cccc(Cl)c2)c1	n	x	n	n	n	n
Cc1nc2ccccc2n1CC(=O)NCc1ccccc1	n	n	n	41.4	n	n
CN1C(=O)Cc2cc(S(=O)(=O)N3CCOCC3)ccc21	n	n	-8.72	n	n	n
OC1(c2cccc(C(F)(F)F)c2)CCN(c2ncnc3c2[nH]c2ccc(F)cc23)CC1	n	n	x	53	n	n
CC(NC(=O)c1ccco1)C1CCCO1 (stereo not drawn)	x	x	n	x	x	x
COc1ccccc1C(=O)Nc1ccc2c(c1)OCO2	x	x	n	x	n	n
Cc1nc2ccccc2c2oc(C(=O)Nc3ccc4c(c3)OCCO4)cc12	n	-2.54	n	n	n	n
CC(C)C(=O)Nc1ccc(C(=O)NCc2cccnc2)cc1	n	n	n	81.5	n	n
SMILES	HEK293 NFkB inh	D1 mod	hDAT+cocaine	Jurkat tox 60K	M1 antag	M1 agonist
c1ccc2sc(N3CN(CCN4CCOCC4)CN(c4nc5ccccc5s4)C3)nc2c1	n	n	n	n	n	n
CC(Cc1ccccc1)Nc1ncnc2c1ncn2C1OC(CO)C(O)C1O (stereo not drawn)	x	x	n	x	x	x
O=C(CSc1nc2cc(Cl)ccc2s1)N1CCCc2ccccc21	x	x	n	x	x	x
N=c1n(CCN2CCCCC2)c2ccccc2n1CC(O)c1ccc(Cl)c(Cl)c1 (stereo not drawn)	x	x	n	x	x	x
Cc1ccc(S(=O)(=O)NCC(C)NS(=O)(=O)c2ccc(C)cc2)cc1 (stereo not drawn)	n	n	-8.2	n	n	n
CC1=C(C(=O)OCC2CCCO2)C(c2ccc(C)o2)C2=C(CC(c3ccc(N(C)C)cc3)CC2=O)N1 (stereo not drawn)	n	n	n	n	n	5.57
CN1CCN(C(=O)c2cc3nc(-c4ccc(Cl)cc4)cc(C(F)(F)F)n3n2)CC1	n	-3.7	n	n	n	n
O=c1c2cc(N3CCOCC3)ccc2[nH]c(=S)n1CCCN1CCN(c2ccccc2F)CC1	n	-6.7	n	x	n	n
CC(=O)OC1COC(OC2C(O)C(C)OC(OC3C(OC4CCC5(C)C(CCC6(C)C5CC=C5C7CC(C)(C)CCC7(C(=O)O)CCC56C)C4(C)CO)OCC(O)C3O)C2O)C(O)C1OC(C)=O (stereo not drawn)	x	x	-10	x	x	x
Cn1c(=O)c(C(=O)c2ccccc2)nc2ccccc21	n	n	n	n	n	n
C/C(Cl)=C\CNC(C)c1ccccc1 (stereo not drawn)	n	n	n	n	n	n
Cc1nc2cc(N3CCCCC3)c(NC(=O)c3cccnc3)cc2c(=O)n1Cc1ccccc1	n	n	n	n	2.83	n
CCCCOc1ccc(/C=C/C(=O)NCCc2nc3ccccc3[nH]2)cc1	x	x	n	x	x	x
CCOC(=O)C1CCN(C(=O)COC(=O)COc2ccccc2OC)CC1	n	n	-8.48	n	n	n
